Rows were chosen to be rich in hits. Some 1.5% of all compounds tested hit in one or more screens of this group.
NR2E3 ag-1 – human photoreceptor-specific nuclear receptor agonism; inhibition of corepressor binding, % at 3.98 µM; CHO-S Gal4-NCOR/VP16-NR2E3 two-hybrid, luciferase; 360,000 tested, 0.35% active; AID 602229;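 active means inhibition above the mean of all tested compounds plus 3 SD, cut at about 70% in these data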;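 further: 0% = DMSO with NR2E3 transfected cells and 100% = cells lacking NR2E3 construct; higher means lower luciferase signal from less NR2E3 corepressor binding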
NR2E3 ag-2 – NR2E3 (human) agonism; 320,000 tested, 0.12% active; AID 2300; Q9Y5X4; GST-NR2E3/biotin-RetCOR TR-FRET, 1536-well; inhibition of corepressor binding, % at 4.78 µM;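 active means percent inhibition above the cutoff of mean plus 3 SD of all tested compounds, set per screening campaign, cut at about 20% in these data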;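 further: 0% = DMSO wells and 100% = biotin wells as full block of FRET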
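system = GST-tagged NR2E3 plus biotinylated RetCOR corepressor | input = 1.35 nM GST-NR2E3 | also added = 7 nM biotin-RetCOR | schedule = 5 h incubation at 4 °C | measured by = TR-FRET with europium anti-GST and streptavidin-D2, 340 nm excitation | read-out = percent loss of FRET ratio relative to control wells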
PG9 Ab binder – PG9 antibody binding by small molecule; TR-FRET gp120-PG9 antibody binding; inhibition, % at 6.7 µM; 360,000 tested, 0.43% active; AID 624416; in the data active means inhibition above about 8.5%
Rev-erbA mod – Rev-erb alpha (human) modulation. Rev-erbα–FITC-DNA binding, fluorescence polarization, 90 min. AID 1259318. activity, % at 10 µM. 370,000 tested, 0.79% active. P20393;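 active means activity above about 14%, limit read from the data; passing the limit was not always enough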;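 further: 0% = DMSO wells with 35 nM protein and 100% = DMSO wells with 750 nM protein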
Target sequence (P20393 whole entry, looked up): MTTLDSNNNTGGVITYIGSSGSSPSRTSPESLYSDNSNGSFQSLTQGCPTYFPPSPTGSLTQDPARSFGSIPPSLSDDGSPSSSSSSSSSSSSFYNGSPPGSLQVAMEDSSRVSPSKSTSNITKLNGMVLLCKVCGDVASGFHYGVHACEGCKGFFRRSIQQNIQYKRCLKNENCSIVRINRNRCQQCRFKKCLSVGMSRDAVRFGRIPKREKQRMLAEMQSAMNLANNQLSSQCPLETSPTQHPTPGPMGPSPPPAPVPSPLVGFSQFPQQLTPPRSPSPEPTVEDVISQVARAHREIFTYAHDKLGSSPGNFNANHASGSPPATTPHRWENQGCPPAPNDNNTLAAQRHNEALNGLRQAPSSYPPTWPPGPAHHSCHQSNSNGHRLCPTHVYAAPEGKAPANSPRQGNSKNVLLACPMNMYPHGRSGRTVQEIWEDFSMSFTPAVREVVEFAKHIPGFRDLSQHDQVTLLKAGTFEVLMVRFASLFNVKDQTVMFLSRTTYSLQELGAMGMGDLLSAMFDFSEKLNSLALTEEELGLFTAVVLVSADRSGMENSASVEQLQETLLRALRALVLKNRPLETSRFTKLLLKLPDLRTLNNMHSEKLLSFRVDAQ
NR2E3 ag confirm – confirmation of human NR2E3 nuclear receptor agonists | cell-free NR2E3 corepressor release, TR-FRET, 5 h | activation (reported as inhibition), % at 3.98 µM | 360 tested, 39% active | shares compounds with NR2E3 ag-2 | AID 2379; in the data active means activation above about 20%
PPARg-NCOR2 ag – counter-screen for NR2E3 agonists: human PPARgamma-NCOR2 interaction agonists | 360 tested, 45% active | TR-FRET PPARg-NCOR2 coregulator interaction, biochemical | inhibition, % at 3.98 µM | shares compounds with NR2E3 ag-2 | AID 504787; in the data active means inhibition above about 20%;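 further: 0% = DMSO vehicle and 100% = wells without protein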
* marks the source's active call; other numbers are inactive results; . = no result given.

SMILES	NR2E3 ag-1	NR2E3 ag-2	PG9 Ab binder	Rev-erbA mod	NR2E3 ag confirm	PPARg-NCOR2 ag
CCc1nnc(NC(=O)c2sc3nc4cc(C)ccc4cc3c2N)s1	-35	37*	-10	-2	-9	-5
Cc1cc(S(=O)(=O)NC2CC(C)(C)NC(C)(C)C2)c(Cl)cc1Cl	9	2	-1	-2	.	.
CN(CC(=O)Nc1cccc(Cl)c1)S(=O)(=O)c1ccc2c(c1)n(C)c(=O)c(=O)n2C	9	7	0	1	.	.
CC(=O)C1=C(c2ccccc2)OC(N)=C(C#N)C1c1ccccc1C (stereo not given)	1	0	-1	5	.	.
Cc1cc(=O)n(C2CCS(=O)(=O)C2)[nH]1 (stereo not given)	-10	33*	-3	-5	-5	-4
O=C(O)CCn1c2c(c3ccccc31)C[C@H](NS(=O)(=O)c1ccc(F)cc1)CC2	.	.	.	-4	.	.
O=S(=O)(NCc1cccs1)c1cccc(S(=O)(=O)N2CCCCC2)c1	-11	34*	2	4	-6	-6
CCOc1ccc(C2C(C#N)=C(N)SC(N)=C2C#N)c(OCC)c1	2	6	1	-3	.	.
COc1ccc(Cn2c(-c3ccc(OC)cc3)nc3c(c(=O)c4ccccc4n3C)c2=O)cc1	.	41*	.	.	29*	20*
CCCNC(=O)COC(=O)c1ccc(-c2ccccc2)cc1	-7	-1	-3	0	.	.
O=C(O)c1cc(O)c2c(c1)[C@@H]([C@H]1c3cc(C(=O)O)cc(O)c3C(=O)c3c(O[C@H]4O[C@H](CO)[C@@H](O)[C@H](O)[C@H]4O)cccc31)c1cccc(O[C@H]3O[C@H](CO)[C@@H](O)[C@H](O)[C@H]3O)c1C2=O	.	.	.	-36	.	.
Cc1ccc(S(=O)(=O)NCC(=O)OCC(=O)c2ccc(Br)s2)cc1	-14	22*	0	-1	3	10
Cn1c(N)c(C(=O)CSc2nc(C3CC3)n(-c3ccccc3)n2)c(=O)[nH]c1=O	1	24*	-2	3	-16	-3
c1ccc(CCNc2ncnc3c2nnn3Cc2ccccc2)cc1	-18	22*	-2	-4	-11	-5
CCOc1cc(CNCc2cc(OC)cc(OC)c2)ccc1OC	11	0	-1	1	.	.
C=CCn1c(SCC(=O)Nc2cccc(S(N)(=O)=O)c2)nnc1C1CCCCC1	-12	42*	0	3	-1	-3
CCCCc1ccc(C2C(C#N)=C(N)SC(N)=C2C#N)s1	.	42*	.	.	-1	-2
O=S(=O)(CC1NCCc2ccccc21)NCc1ccccc1 (stereo not given)	.	.	.	-9	.	.
COc1cccc2c(=S)c(CCC(C)=O)c(C)[nH]c12	-2	21*	-2	1	6	-2
O=c1cc(OCc2ccccc2)cc[nH]1	12	50*	1	-5	40*	15
CC1(C)C(/C=C/C=C/C=C/C=C2\N(CCCCS(=O)(=O)O)c3ccc4ccccc4c3C2(C)C)=[N+](CCCCS(=O)(=O)[O-])c2ccc3ccccc3c21	-27	27*	.	.	.	.
CC1=C(C(=O)OCCOc2ccccc2)C(c2ccsc2)NC(=O)N1C (stereo not given)	4	1	1	6	.	.
Cc1ccc(N2CC(C(=O)Nc3ccc(N4CCOCC4)cc3)CC2=O)cc1C (stereo not given)	-12	1	2	4	.	.
COc1cc(NC(=O)NC2CCCCN(Cc3ccc(Cl)cc3)C2=O)cc(OC)c1 (stereo not given)	.	.	.	7	.	.
CCOC(=O)C1CN(S(=O)(=O)c2cccc(C(F)(F)F)c2)c2cc(CC(=O)OC)ccc2O1 (stereo not given)	-4	2	-2	9	.	.
SMILES	NR2E3 ag-1	NR2E3 ag-2	PG9 Ab binder	Rev-erbA mod	NR2E3 ag confirm	PPARg-NCOR2 ag
Cc1ccc(C(=O)OCC(=O)c2cc(C)n(CC3CCCO3)c2C)cc1 (stereo not given)	-26	-3	-1	-5	.	.
O=C(Nc1ccc(Cl)cc1)OC1CCC12CCC(c1ccccc1)CC2 (stereo not given)	.	.	.	5	.	.
O=C(C1=C(O)C(=O)N(CCN2CCOCC2)C1c1ccc(Cl)cc1)c1cc2ccccc2o1 (stereo not given)	-17	20*	5	5	26*	23*
CCCn1c(C)cs/c1=N\C(=S)Nc1ccccc1	1	26*	0	17	17	14
C=C1c2cccc(O)c2C(O)=C2C(=O)[C@]3(O)C(O)=C(C(N)=O)C(=O)[C@@H](N(C)C)[C@@H]3[C@@H](O)[C@H]12	-22	31*	1	-41	1	1
Cc1oc2c(c1C(=O)NCc1cccnc1)C(=O)c1ccccc1C2=O	.	22*	.	.	19	0
COc1cccc(C(=O)N2CCC(Oc3cccnc3)CC2)c1	.	.	.	-6	.	.
O=C(O)c1ccc2c(c1)C1C=CCC1C(c1ccncc1)N2 (stereo not given)	-38	23*	-1	-7	18	-7
O=C(O)C1=CC(=C(c2ccc(O)c(C(=O)O)c2)c2ccc(O)c(C(=O)O)c2)C=CC1=O	.	30*	.	.	.	.
CCN1C(=O)[C@H]2[C@@H](c3ccc(-c4cccc(Cl)c4)c(OC)c3)N[C@@](Cc3ccccc3)(C(=O)OC)[C@H]2C1=O	10	0	0	4	.	.
Cc1ccccc1Nc1cc2ccccc2c(=O)[nH]1	13	25*	.	.	16	10
Cc1c(F)cccc1NC(=O)CCCCCC1NC(=O)NC1C (stereo not given)	-6	97*	0	1	89*	92*
COc1cc(/C=C2/SC(=S)NC2=O)ccc1OS(=O)(=O)c1ccc(C)cc1	77*	-3	.	.	.	.

Compound activity from PubChem BioAssay.
